# Data taken from PubChem BioAssay AID1235 (PCMD, 2008).
# About 50 (0.08%) of roughly 62,000 compounds were called active. The list comes from a sample in which actives are over-represented; it also holds similar structures and randomly drawn compounds. Values without a mark were called inactive.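 How the source made its calls: active means inhibition above 30% in each of the two pooled mixtures holding the compound, so the lower value exceeds 30%; inactive means the rest.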
# Assay: blockers of serum C3 deposition on LPS – biochemical, ELISA, human serum, orthogonally pooled compounds, primary screen (AID 1235);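 further: 0% = serum in Mg-EGTA without compound and 100% = EDTA serum blank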
# Conditions: Human serum alternative complement pathway, LPS-coated ELISA, tested in compound mixtures, at 5 µM, hits give high values
# In short: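 Test system: human serum complement alternative pathway, C3 deposition onto LPS / Medium: Mg2+-EGTA GVB++ buffer containing human serum at 1:15 dilution / Probe or stimulus: Plate-bound LPS / Times: 1 h at 37 °C / Signal: ELISA with HRP anti-human C3 antibody, TMB substrate, absorbance 450 nm / Measure: percent inhibition / Repeats: two pool placements per compound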
row,SMILES,inhibition
1,COc1ccc(S(=O)(=O)N(CCCN2CCCC2=O)Cc2cc3c(C)ccc(C)c3[nH]c2=O)cc1,5.72%
2,Cc1cc(C)c(C#N)c(SCS(=O)c2ccc(C(C)(C)C)cc2)n1 (stereo not given),4.51%
3,CCC1C(C#N)=C(SC)NC2=C1C(=O)CC(C)(C)C2 (stereo not given),29.5%
4,Cc1c(C(=O)N2CCCc3ccccc32)sc2nc(-c3ccccc3)cn12,16%
5,COc1cc(Cl)c(C)cc1NC(=O)CSc1nnc(-c2ccco2)n1CC(C)C,10.7%
6,COc1ccc(-c2nnn(CC(=O)N(CCO)C(C(=O)NC3CCCC3)c3ccc(F)cc3)n2)cc1 (stereo not given),3.14%
7,Cc1ccc(-c2nnn(CC(=O)N(CCO)C(C(=O)NC(C)(C)C)c3ccncc3)n2)cc1 (stereo not given),9.36%
8,CCn1cc(C(=O)NCc2ccc(OC)cc2OC)c(=O)c2ccc(C)nc21,-3.58%
9,O=C(Cn1nc(Cc2cccnc2)c2ccccc2c1=O)NCC1COc2ccccc2O1 (stereo not given),15.7%
10,CS(=O)(=O)N(CC(=O)NCc1ccco1)c1ccc2c(c1)OCO2,-0.135%
11,CCCCCCn1c(CN2CCCC(C)C2)nc2c1c(=O)n(C)c(=O)n2C (stereo not given),8.35%
12,CCOc1cc2c(cc1OCC)C(C(=O)O)C(c1ccc(OC)c(O)c1)N(C)C2=O (stereo not given),16.6%
13,c1ccc(-n2ncc3c2ncn2c(C4CCCCC4)nnc32)cc1,14.3%
14,CCS(=O)(=O)N1CCCC(C(=O)NCc2ccc(C)cc2)C1 (stereo not given),13.3%
15,O=C1C2(c3ccccc3)CN(CCCO)CC1(c1ccccc1)CN(CCCO)C2,0.125%
16,CCCNC(=O)Nc1ccccc1C(=O)Nc1ccc(OC)cc1,6.47%
17,Cc1cc(=O)n2nc(N3CCCC3C(=O)NCCCN3CC(C)CC(C)C3)sc2n1 (stereo not given),20.4%
18,CC1CCCN(C(=O)Cn2c(=O)oc3ccccc32)C1 (stereo not given),-0.77%
19,OC(COc1ccccc1)Cn1cc(Br)cn1 (stereo not given),3.79%
20,Cc1ccc(C)c(N2CCN(C(=O)CCc3nc4ccccc4[nH]3)CC2)c1,18.5%

row,SMILES,inhibition
1,O=C(CSc1n[nH]c(-c2cccnc2)n1)Nc1ccnc2ccccc12,-1.01%
2,O=C(NCCc1ccccn1)c1ccc(COc2ccccc2)o1,13.5%
3,CCn1c(SCC(=O)Nc2nc3ccc(OC)cc3s2)nnc1-c1ccoc1C,4.77%
4,Cc1csc(NC(=O)C2CCCN2C(=O)OCC(C)C)n1 (stereo not given),-7.74%
5,C[N+](C)(C)CCNC(=O)c1c(O)c2c([nH]c1=O)CCCC2,4.27%
6,CCOCCCNC(=O)Cc1cc(=O)[nH]c(=O)[nH]1,26.3%
7,COc1ccc(OC)c(NC(=O)CC(Cc2ccccc2OC)C(=O)O)c1 (stereo not given),6.63%
8,Cc1occc1C(=O)Nc1nnc(C2CCCCC2)s1,9.21%
9,O=C(c1cc(-c2ccc(O)cc2)on1)N1CCCc2ccccc21,9.64%
10,Cc1ccc(N2C(=O)CC(NCc3ccc4c(c3)OCO4)C2=O)cc1Cl (stereo not given),24.4%
11,Cc1ccc(C)c(N2CCN(S(=O)(=O)c3ccc4c(c3)oc(=O)n4C)CC2)c1,3.29%
12,CCCOc1ccccc1-c1nc(SCCC(=O)O)n[nH]1,24%
13,Cc1nc2nc(CSc3nc4ccccc4s3)cc(=O)n2[nH]1,8.57%
14,CN(C(=O)COc1nnc(-c2cccs2)c(-c2cccs2)n1)c1ccccc1,7.72%
15,COc1ccc(N(Cc2cc3cc(OC)ccc3[nH]c2=O)S(C)(=O)=O)cc1,-2.02%
16,COc1ccccc1CNC(=O)C1CCN(S(C)(=O)=O)CC1,35.9% (active)
17,COC(=O)c1ccccc1NC(=O)CSc1ccccn1,-0.725%
18,COc1ccc(-c2nc(CS(=O)CC(=O)NCc3cccnc3)c(C)o2)cc1OC (stereo not given),10.4%
19,Cc1ccc(Oc2ccc(N)cc2)cc1,-0.695%
20,CSc1nnc2c(n1)OC(c1cn(C)c3ccccc13)N(C(C)=O)c1ccccc1-2 (stereo not given),12.4%

row,SMILES,inhibition
1,O=c1c2ccccc2nc(CSc2nnnn2-c2ccccc2)n1-c1ccccc1,16.5%
2,CCNS(=O)(=O)c1ccc(NC(=O)Nc2cccc(C(F)(F)F)c2)cc1,12.9%
3,CC12CCC(C(=O)N3CCN(c4ncccn4)CC3)(c3nc4ccccc4nc31)C2(C)C (stereo not given),20.7%
4,COC(=O)C(C)n1cnc2c(nnn2-c2cccc(Cl)c2)c1=O (stereo not given),7.95%
5,Cc1cccc(N=C2NC(=O)CS2)c1C,4.01%
6,O=C(CSc1nc2cc3c(cc2c(=O)n1CCC1=CCCCC1)OCO3)NCc1ccco1,15.2%
7,CCOC(=O)c1cccc(NC(=O)CCc2c(C)nc3ncnn3c2C)c1,1.8%
8,COC(=O)c1ccc(CN(c2ccccc2OC)S(=O)(=O)c2cccs2)o1,-0.725%
9,COc1ccccc1N1CCN(c2nc3ccccc3n3nnnc23)CC1,-4.06%
10,O=C(CN1CCN(c2nc(-c3ccccc3)cs2)CC1)NCc1ccc2c(c1)OCO2,13.6%
11,CCCS(=O)(=O)N1CCCC(C(=O)N2CCN(c3ccccc3)CC2)C1 (stereo not given),4.18%
12,COC(=O)c1ccc(N(CC(=O)NC2CCCC2)C(=O)CNC(=O)c2ccco2)cc1,13.6%
13,Cc1cc(C)nc(NC(=O)C(C)N2C(=O)c3ccccc3C2=O)n1 (stereo not given),4.23%
14,CC(=O)O[C@]1(C(C)=O)CC[C@H]2[C@@H]3C=C(C)C4=CC(=O)CC[C@]4(C)[C@H]3CC[C@@]21C,9.71%
15,Cc1ccc(-c2nc(CS(=O)CC(=O)N3CCN(c4ncccn4)CC3)c(C)o2)cc1 (stereo not given),22.7%
16,CC(=O)NC(Cc1ccc(F)cc1)C(=O)O (stereo not given),10.5%
17,CCOC(=O)c1oc2ccccc2c1NC(=O)c1cccs1,0.31%
18,O=C(O)c1cccc2c1C(=O)N(C1CCCCC1)C2,16.2%
19,Cc1nn(C(=O)c2ccoc2C)c(N)c1-c1ccccc1,10.4%
20,CC1(C)CC(=O)C=C(NCc2ccncc2)C1,-1.25%
